# Reference: ChEMBL document CHEMBL1140699, “Stereospecific high-affinity TRPV1 antagonists: chiral N-(2-benzyl-3-pivaloyloxypropyl) 2-[4-(methylsulfonylamino)phenyl]propionamide analogues” (J Med Chem, 2008)
# The source made the active and inactive calls. The calls are words filed in the database; no cut-off is given here.
# Columns and labels:
# [1] = target: T1, Transient receptor potential cation channel subfamily V member 1 (Rattus norvegicus, UniProt O35433); assay: Displacement of [3H]RTX from rat TRPV1 receptor expressed in CHO cells; type: cell-based
# In short: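 Competitive binding against [3H]resiniferatoxin in CHO cells heterologously expressing rat TRPV1 (CHO/VR1). Affinity reported as Ki.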
# [2] = target: Transient receptor potential cation channel subfamily V member 1 (Rattus norvegicus) (UniProt O35433); assay: Agonist activity at rat TRPV1 receptor expressed in CHO cells assessed as calcium 45 uptake at 30 uM; type: functional, cell-based
# In short: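 45Ca2+ uptake in CHO cells heterologously expressing rat TRPV1 (CHO/VR1). Compounds tested for agonism at 30 µM and scored as not effective or weakly effective. Results from 1–5 experiments.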
# [3] = target: T1, Transient receptor potential cation channel subfamily V member 1; assay: (§1) Antagonist activity at rat TRPV1 receptor expressed in CHO cells assessed as calcium 45 uptake; type: functional, cell-based
# [4] = target: Transient receptor potential cation channel subfamily V member 1 (Rattus norvegicus) (UniProt O35433); assay: Agonist activity at rat TRPV1 receptor expressed in CHO cells assessed as calcium 45 uptake relative to 300 nM capsaicin; type: functional, cell-based
# [5] = target: Transient receptor potential cation channel subfamily V member 1 (Rattus norvegicus) (UniProt O35433); assay: Antagonist activity at rat TRPV1 receptor expressed in CHO cells assessed as capsaicin-induced calcium 45 uptake; type: functional, cell-based; parameters: concentration or dose not given beside the values
# In short: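 Chinese hamster ovary cells heterologously expressing rat TRPV1 (CHO/VR1). Compounds were tested as antagonists of 150 nM capsaicin-induced ⁴⁵Ca²⁺ uptake. Antagonism was reported as Ki, with activity scored at 30 µM where potency was low. Results come from 1–5 experiments.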
# [6] = target: Transient receptor potential cation channel subfamily V member 1 (Rattus norvegicus) (UniProt O35433); assay: as §1; type: functional, cell-based
# Transient receptor potential cation channel subfamily V member 1 (Rattus norvegicus), sequence (O35433 whole entry): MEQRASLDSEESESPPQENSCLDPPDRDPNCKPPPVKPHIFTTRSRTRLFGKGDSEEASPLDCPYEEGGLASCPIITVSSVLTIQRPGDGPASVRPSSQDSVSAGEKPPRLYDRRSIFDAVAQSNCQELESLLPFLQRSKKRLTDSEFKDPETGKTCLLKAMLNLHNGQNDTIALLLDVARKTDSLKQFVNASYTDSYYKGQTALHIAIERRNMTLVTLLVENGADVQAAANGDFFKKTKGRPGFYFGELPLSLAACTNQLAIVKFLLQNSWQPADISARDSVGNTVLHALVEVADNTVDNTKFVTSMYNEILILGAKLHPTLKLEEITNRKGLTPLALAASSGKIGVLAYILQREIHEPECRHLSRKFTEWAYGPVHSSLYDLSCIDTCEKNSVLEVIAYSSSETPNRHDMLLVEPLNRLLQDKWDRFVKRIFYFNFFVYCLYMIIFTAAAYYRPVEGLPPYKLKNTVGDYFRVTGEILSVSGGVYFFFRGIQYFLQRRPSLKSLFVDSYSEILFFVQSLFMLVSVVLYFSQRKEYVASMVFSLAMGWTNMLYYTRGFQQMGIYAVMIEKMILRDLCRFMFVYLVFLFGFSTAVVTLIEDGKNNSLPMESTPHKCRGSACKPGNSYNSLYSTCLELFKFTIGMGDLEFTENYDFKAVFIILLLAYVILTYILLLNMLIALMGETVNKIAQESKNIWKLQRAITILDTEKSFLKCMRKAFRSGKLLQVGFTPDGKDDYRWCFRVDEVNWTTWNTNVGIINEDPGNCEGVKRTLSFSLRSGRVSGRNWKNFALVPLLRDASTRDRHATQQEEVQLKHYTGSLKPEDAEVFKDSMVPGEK
# T1 sequence (O35433 whole entry): as above
Structure (SMILES),Activity [2],also measured
Cc1ccc(CC(CNC(=O)C(C)(C)c2ccc(NS(C)(=O)=O)c(F)c2)COC(=O)C(C)(C)C)cc1C (configuration not stated),inactive,Ki [1]: 280 nM
C[C@H](C(=O)NC[C@@H](COC(=O)C(C)(C)C)Cc1ccc(C(C)(C)C)cc1)c1ccc(NS(C)(=O)=O)c(F)c1,inactive,Ki [1]: 6.26 nM
C[C@H](C(=O)NC[C@@H](COC(=O)C(C)(C)C)Cc1ccc(C(C)(C)C)cc1)c1ccc(NS(C)(=O)=O)c(Cl)c1,inactive,–
CC(C(=O)NCC(COC(=O)C(C)(C)C)Cc1ccc(C(C)(C)C)cc1)c1ccc(NS(C)(=O)=O)cc1 (configuration not stated),inactive,–
C[C@@H](C(=O)NC[C@H](COC(=O)C(C)(C)C)Cc1ccccc1)c1ccc(NS(C)(=O)=O)c(F)c1,inactive,–
C=C(C)[C@]12C[C@@H](C)[C@@]34O[C@](Cc5ccccc5)(O[C@@H]1[C@@H]3C=C(COC(=O)Cc1cc(I)c(O)c(OC)c1)C[C@]1(O)C(=O)C(C)=C[C@@H]41)O2 [IODORESINIFERATOXIN],inactive,Ki [1]: 0.61 nM; Ki [3]: 12.2 nM
C[C@@H](C(=O)NC[C@@H](COC(=O)C(C)(C)C)Cc1ccccc1)c1ccc(NS(C)(=O)=O)c(F)c1,inactive,–
CC(C)(C)C(=O)OCC(CNC(=S)NCc1ccc(NS(C)(=O)=O)c(F)c1)Cc1ccc(C(C)(C)C)cc1 (configuration not stated),–,Activity [4]: 5%; Ki [3]: 52 nM
Oc1cc2c(cc1O)CN(C(=S)NCCc1ccc(Cl)cc1)CCC2,inactive,–
Cc1ccc(CC(CNC(=S)NCc2ccc(NS(C)(=O)=O)c(F)c2)COC(=O)C(C)(C)C)cc1C (configuration not stated),inactive,–
Cc1ccc(CC(CNC(=O)C(C)c2ccc(NS(C)(=O)=O)cc2)COC(=O)C(C)(C)C)cc1C (configuration not stated),inactive,–
CC(C(=O)NCC(COC(=O)C(C)(C)C)Cc1ccc(C(C)(C)C)cc1)c1ccc(NS(C)(=O)=O)c(F)c1 (configuration not stated),–,Activity [4]: 8%; Activity [5]: 95%
CC(C(=O)NCC(COC(=O)C(C)(C)C)Cc1ccc(C(C)(C)C)cc1)c1ccc(NS(C)(=O)=O)c(Cl)c1 (configuration not stated),–,Activity [5]: 61%
C[C@H](C(=O)NC[C@H](COC(=O)C(C)(C)C)Cc1ccc(C(C)(C)C)cc1)c1ccc(NS(C)(=O)=O)c(Cl)c1,inactive,–
Cc1ccc(CC(CNC(=O)C(C)c2ccc(NS(C)(=O)=O)c(Cl)c2)COC(=O)C(C)(C)C)cc1C (configuration not stated),–,Activity [4]: 16%
COc1cc(C(C)(C)C(=O)NCC(COC(=O)C(C)(C)C)Cc2ccc(C)c(C)c2)ccc1NS(C)(=O)=O (configuration not stated),inactive,–
C[C@H](C(=O)NC[C@@H](COC(=O)C(C)(C)C)Cc1ccccc1)c1ccc(NS(C)(=O)=O)c(F)c1,inactive,Ki [1]: 16.5 nM
Cc1ccc(CC(CNC(=O)Cc2ccc(NS(C)(=O)=O)c(F)c2)COC(=O)C(C)(C)C)cc1C (configuration not stated),–,Activity [5]: 71%
Cc1ccc(CC(CNC(=O)C2(c3ccc(NS(C)(=O)=O)c(F)c3)CC2)COC(=O)C(C)(C)C)cc1C (configuration not stated),inactive,–
Cc1ccc(CC(CNC(=O)C2(c3ccc(NS(C)(=O)=O)cc3)CC2)COC(=O)C(C)(C)C)cc1C (configuration not stated),inactive,–
C[C@H](C(=O)NC[C@H](COC(=O)C(C)(C)C)Cc1ccccc1)c1ccc(NS(C)(=O)=O)c(F)c1,inactive,–
CC(C)(C)C(=O)OCC(CNC(=O)Cc1ccc(NS(C)(=O)=O)c(F)c1)Cc1ccc(C(C)(C)C)cc1 (configuration not stated),–,Activity [4]: 7%; Ki [3]: 440 nM; Activity [5]: 56%
C[C@@H](C(=O)NC[C@@H](COC(=O)C(C)(C)C)Cc1ccc(C(C)(C)C)cc1)c1ccc(NS(C)(=O)=O)c(F)c1,–,Activity [4]: 9%
C[C@@H](C(=O)NC[C@H](COC(=O)C(C)(C)C)Cc1ccc(C(C)(C)C)cc1)c1ccc(NS(C)(=O)=O)c(F)c1,inactive,–
COc1cc(C2(C(=O)NCC(COC(=O)C(C)(C)C)Cc3ccc(C)c(C)c3)CC2)ccc1NS(C)(=O)=O (configuration not stated),inactive,–
Cc1ccc(CC(CNC(=O)C(C)c2ccc(NS(C)(=O)=O)c(F)c2)COC(=O)C(C)(C)C)cc1C (configuration not stated),inactive,–
Cc1ccc(CC(CNC(=O)C(C)(C)c2ccc(NS(C)(=O)=O)cc2)COC(=O)C(C)(C)C)cc1C (configuration not stated),inactive,–
COc1cc(C(C)C(=O)NCC(COC(=O)C(C)(C)C)Cc2ccc(C)c(C)c2)ccc1NS(C)(=O)=O (configuration not stated),–,Activity [4]: 10%; Activity [5]: 63%
COc1cc(C(C)C(=O)NCC(COC(=O)C(C)(C)C)Cc2ccc(C(C)(C)C)cc2)ccc1NS(C)(=O)=O (configuration not stated),–,Activity [4]: 40%; Activity [6]: inactive
C[C@H](C(=O)NC[C@H](COC(=O)C(C)(C)C)Cc1ccc(C(C)(C)C)cc1)c1ccc(NS(C)(=O)=O)c(F)c1,inactive,Ki [1]: 4.12 nM
